# In publication PMC9035045 (Cell chemical biology, 2021):
# Non-standard residues stand in square brackets, D forms with d. Residues, ends and D or L forms follow the SMILES beside them. *: point of attachment. NH(CH2CH2O)11C2H4NHBiotinyl = O=C(CCCC[C@@H]1SC[C@@H]2NC(=O)N[C@@H]21)NCCOCCOCCOCCOCCOCCOCCOCCOCCOCCOCCOCCN*; Lys(iBu,2-norbornyl) = CC(C)CN(CCCC[C@H](N)C(=O)O)C1CC2CCC1C2; Lys(Me,2-norbornyl) = CN(CCCC[C@H](N)C(=O)O)C1CC2CCC1C2; Nva(5-morpholino) = N[C@@H](CCCN1CCOCC1)C(=O)O; Benzoyl(4-tBu) = CC(C)(C)c1ccc(C(=O)*)cc1; Gly(cBu) = N[C@H](C(=O)O)C1CCC1
# How the values were obtained:
# CDYL2 = target: T1, CDYL2 (Homo sapiens, UniProt Q8N8U2); assay: TR-FRET competitive displacement assay; assay type: binding
# T1 sequence (Q8N8U2 1-75): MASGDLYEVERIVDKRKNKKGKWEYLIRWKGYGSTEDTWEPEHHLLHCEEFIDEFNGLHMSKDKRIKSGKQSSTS
# CBX8 = target: T2, CBX8 (Mus musculus, UniProt Q9QXV1); assay: CBX8 GFP reporter assay in mESCs; assay type: cell-based; conditions: 48 h, result in words
# T2 sequence (Q9QXV1 1-362): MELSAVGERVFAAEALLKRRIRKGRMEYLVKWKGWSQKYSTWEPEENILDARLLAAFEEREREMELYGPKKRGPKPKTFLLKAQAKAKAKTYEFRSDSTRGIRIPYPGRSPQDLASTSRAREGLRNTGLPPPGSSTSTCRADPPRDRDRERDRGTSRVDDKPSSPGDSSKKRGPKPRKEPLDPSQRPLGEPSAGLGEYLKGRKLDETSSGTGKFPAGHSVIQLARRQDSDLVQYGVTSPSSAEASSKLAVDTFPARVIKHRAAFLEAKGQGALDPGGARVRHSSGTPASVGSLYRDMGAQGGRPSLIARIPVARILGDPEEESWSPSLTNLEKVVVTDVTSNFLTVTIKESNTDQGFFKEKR
# In short: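 Mouse ESC reporter line carrying 12xZFHD1, 4xGAL4 and 7xTetO sites upstream of a Puromycin-GFP gene, made by recombinase-mediated cassette exchange. Cells grown feeder-free in high-glucose DMEM with 13.5% FBS and LIF. 2,000 cells/well seeded onto compound in triplicate: 10-point 2-fold series, or for ester analogues 15-point 1.5-fold series with 0.06% DMSO final. 48 h at 37°C. GFP read by flow cytometry on gated live single cells.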
# mESCs = assay: CellTiter-Glo cell viability assay; assay type: cell-based, mouse; conditions: 48 h, result in words
# In short: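 mESCs plated at 5,000 cells/well onto a ten-point 1:2 compound dilution series in mESC medium. 48 h at 37°C, 5% CO2. Lysed with CellTiter-Glo reagent; luminescence read after 15 min at room temperature in dim light.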
# 274 purified Kme readers [1] = target: T3, 274 purified Kme readers (Homo sapiens, UniProt O00257); assay: Protein domain microarray; assay type: binding; conditions: 1 μM, qualitative
# T3 sequence (O00257 1-69): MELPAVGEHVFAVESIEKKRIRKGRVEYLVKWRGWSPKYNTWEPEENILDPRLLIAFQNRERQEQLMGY
# 274 purified Kme readers [2] = target: T4, 274 purified Kme readers (Homo sapiens, UniProt O95503); assay: Protein domain microarray; assay type: binding; conditions: 1 μM, qualitative
# T4 sequence (O95503 1-69): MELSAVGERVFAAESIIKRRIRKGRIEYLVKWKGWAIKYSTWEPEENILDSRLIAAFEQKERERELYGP
# 274 purified Kme readers [3] = target: T5, 274 purified Kme readers (Homo sapiens, UniProt O95931); assay: Protein domain microarray; assay type: binding; conditions: 1 μM, qualitative
# T5 sequence (O95931 1-69): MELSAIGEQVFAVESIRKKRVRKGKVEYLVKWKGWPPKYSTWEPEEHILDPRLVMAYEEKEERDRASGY
# 274 purified Kme readers [4] = target: 274 purified Kme readers (Homo sapiens, UniProt P45973); assay: Protein domain microarray; assay type: binding; conditions: 1 μM, qualitative
# 274 purified Kme readers (Homo sapiens, UniProt P45973), sequence (P45973 1-78): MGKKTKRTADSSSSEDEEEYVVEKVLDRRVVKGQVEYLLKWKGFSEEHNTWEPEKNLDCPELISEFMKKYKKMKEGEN
# 274 purified Kme readers [5] = target: 274 purified Kme readers (Homo sapiens, UniProt P83916); assay: Protein domain microarray; assay type: binding; conditions: 1 μM, qualitative
# 274 purified Kme readers (Homo sapiens, UniProt P83916), sequence (P83916 1-79): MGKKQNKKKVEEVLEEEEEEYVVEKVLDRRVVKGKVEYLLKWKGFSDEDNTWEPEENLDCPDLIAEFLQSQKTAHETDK
# 274 purified Kme readers [6] = target: 274 purified Kme readers (Homo sapiens, UniProt Q13185); assay: Protein domain microarray; assay type: binding; conditions: 1 μM, qualitative
# 274 purified Kme readers (Homo sapiens, UniProt Q13185), sequence (Q13185 1-88): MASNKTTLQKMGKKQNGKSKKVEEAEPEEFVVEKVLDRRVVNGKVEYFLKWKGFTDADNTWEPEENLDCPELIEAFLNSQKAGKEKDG
# 274 purified Kme readers [7] = target: T6, 274 purified Kme readers (Homo sapiens, UniProt Q14781); assay: Protein domain microarray; assay type: binding; conditions: 1 μM, qualitative
# T6 sequence (Q14781 1-70): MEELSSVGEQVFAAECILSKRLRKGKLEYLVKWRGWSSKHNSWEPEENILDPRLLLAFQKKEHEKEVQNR
# 274 purified Kme readers [8] = target: T7, 274 purified Kme readers (Homo sapiens, UniProt Q8N8U2); assay: Protein domain microarray; assay type: binding; conditions: 1 μM, qualitative
# T7 sequence (Q8N8U2 1-67): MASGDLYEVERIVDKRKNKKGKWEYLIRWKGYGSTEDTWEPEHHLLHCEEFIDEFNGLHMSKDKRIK
# 274 purified Kme readers [9] = target: T8, 274 purified Kme readers (Homo sapiens, UniProt Q9HC52); assay: Protein domain microarray; assay type: binding; conditions: 1 μM, qualitative
# T8 sequence (Q9HC52 1-69): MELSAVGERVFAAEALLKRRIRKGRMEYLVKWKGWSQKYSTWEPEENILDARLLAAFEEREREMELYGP
# CBX7 = target: T9, CBX7 (Mus musculus, UniProt Q8VDS3); assay: CBX7 GFP reporter assay in mESCs; assay type: cell-based; conditions: result in words
# T9 sequence (Q8VDS3 1-158): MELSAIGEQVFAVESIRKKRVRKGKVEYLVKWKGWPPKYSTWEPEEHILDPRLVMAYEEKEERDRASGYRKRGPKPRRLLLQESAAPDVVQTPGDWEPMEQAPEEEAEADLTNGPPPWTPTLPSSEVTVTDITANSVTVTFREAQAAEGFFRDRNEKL
# CBX2, CBX6, and CBX7 = assay: ChIP-qPCR at endogenous Polycomb target genes; assay type: cell-based, mouse; conditions: 20 μM, wild-type mESCs (absence of CBX8)
structure (smiles),measurement,setting,value
"COC(=O)[C@H](CO)NC(=O)[C@H](CCCCN(C)C1CC2CCC1C2)NC(=O)[C@H](CCCN1CCOCC1)NC(=O)[C@@H](NC(=O)[C@H](Cc1ccccc1)NC(=O)c1ccc(C(C)(C)C)cc1)C1CCC1 (stereo partly drawn) [Compound 38, Methyl N^6-(bicyclo[2.2.1]heptan-2-yl)-N^2-((S)-2-((S)-2-((S)-2-(4-(tert-butyl)benzamido)-3-phenylpropanamido)-2-cyclobutylacetamido)-5-morpholinopentanoyl)-N^6-methyl-L-lysyl-L-serinate] ({Benzoyl(4-tBu)}-F[Gly(cBu)][Nva(5-morpholino)][Lys(Me,2-norbornyl)]S-OMe)",IC50,CDYL2,0.96 ± 0.14 µM
same,GFP reactivation / cellular activity in the CBX8 reporter assay,CBX8,no cellular activity
same,cytotoxicity,mESCs,no cytotoxicity up to 100 μM
"CC(C)CN(CCCC[C@H](NC(=O)[C@H](CCCN1CCOCC1)NC(=O)[C@@H](NC(=O)[C@H](Cc1ccccc1)NC(=O)c1ccc(C(C)(C)C)cc1)C1CCC1)C(=O)N[C@@H](CO)C(=O)NCCOCCOCCOCCOCCOCCOCCOCCOCCOCCOCCOCCNC(=O)CCCC[C@@H]1SC[C@@H]2NC(=O)N[C@@H]21)C1CC2CCC1C2 (stereo partly drawn) [Compound 39] ({Benzoyl(4-tBu)}-F[Gly(cBu)][Nva(5-morpholino)][Lys(iBu,2-norbornyl)]S-{NH(CH2CH2O)11C2H4NHBiotinyl})",binding to CBX4 on microarray,274 purified Kme readers [1],less strongly
same,binding to CBX6 on microarray,274 purified Kme readers [2],less strongly
same,binding to CBX7 on microarray,274 purified Kme readers [3],less strongly
same,binding to CBX5 on microarray,274 purified Kme readers [4],did not display binding
same,binding to CBX1 on microarray,274 purified Kme readers [5],did not display binding
same,binding to CBX3 on microarray,274 purified Kme readers [6],did not display binding
same,binding to CBX2 CD on microarray,274 purified Kme readers [7],bound strongly
same,binding to the CD of CDYL2 on microarray,274 purified Kme readers [8],weakly
same,binding to CBX8 CD on microarray,274 purified Kme readers [9],bound strongly
"COC(=O)[C@H](CO)NC(=O)[C@H](CCCCN(CC(C)C)C1CC2CCC1C2)NC(=O)[C@H](CCCN1CCOCC1)NC(=O)[C@@H](NC(=O)[C@H](Cc1ccccc1)NC(=O)c1ccc(C(C)(C)C)cc1)C1CCC1 (stereo partly drawn) [Compound 34, Methyl N^6-(bicyclo[2.2.1]heptan-2-yl)-N^2-((S)-2-((S)-2-((S)-2-(4-(tert-butyl)benzamido)-3-phenylpropanamido)-2-cyclobutylacetamido)-5-morpholinopentanoyl)-N^6-isobutyl-L-lysyl-L-serinate] ({Benzoyl(4-tBu)}-F[Gly(cBu)][Nva(5-morpholino)][Lys(iBu,2-norbornyl)]S-OMe)",IC50,CDYL2,~100 µM
same,cellular activity in the CBX7 reporter cell line,CBX7,no cellular activity
same,"chromatin binding of CBX2, CBX6, and CBX7","CBX2, CBX6, and CBX7",minimal effects on chromatin binding
